The subject of data set [1] is HIV-1 vector with IN mutant G140S/Q148H. Description: Single-round infection assay, IN mutant G140S/Q148H. Type of data set: cell-based. The conditions noted are these: Human immunodeficiency virus 1, read-out: EC50 G140S/Q148H. The method, boiled down: (§1)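 293 cells were co-transfected by calcium phosphate with pNLNgoMIVR–ΔLUC (16 μg; WT or IN mutant) plus pHCMV-g (4 μg) and washed ~6 h later. Supernatant was harvested 48 h later, clarified, filtered and diluted. HOS cells (4000/well) were pretreated 3 h at 37 °C with test compound (11 dilutions, 5 μM–0.0001 μM), then infected for 48 h. Luciferase was read and EC50 fitted by nonlinear regression.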

In data set [2] the test system is HIV-1 vector with IN mutant N155H. Description: Single-round infection assay, IN mutant N155H. The conditions noted are these: Human immunodeficiency virus 1, read-out: EC50 N155H. The format is cell-based. The method, boiled down: as §1
The test system of data set [3] is HIV-1 vector with wild-type (WT) IN. Description: Single-round infection assay, viral construct with WT IN. Type of data set: cell-based. The conditions noted are these: read-out: EC50 WT, single-round HIV-1 vector, HOS cells. Put shortly:
as §1

For data set [4], the system named is HIV-1 vector with IN mutant S230N. Description: Single-round infection assay, IN mutant S230N. Type of data set: cell-based. The conditions noted are these: read-out: EC50 S230N, single-round HIV-1 vector. Put shortly: as §1
Data set [5] deals with HIV-1 vector with IN mutant G118R. Description: Single-round infection assay, IN mutant G118R. The conditions noted are these: for resistance / loss of potency against G118R mutant: our single-round infection assays. The format is cell-based. The method, boiled down: as §1
Data set [6] relates to HIV-1 vector with wild-type (WT) IN. The conditions noted are these: read-out: EC50 WT, single-round HIV-1 vector, previously reported ref 46; cited from earlier work.
The subject of data set [7] is HIV-1 vector with IN mutant R263K. The conditions noted are these: single-round infection assays; cited from earlier work.
Data set [8] deals with HIV-1 vector with IN mutant G118R. The conditions noted are these: single-round infection assays; cited from earlier work.
Data set [9] concerns HIV-1 vector with IN mutant G140S/Q148H. The conditions noted are these: single-round infection assays; cited from earlier work.
For data set [10], the system named is HIV-1 vector with IN mutant R263K. Description: Single-round infection assay, IN mutant R263K. Type of data set: cell-based. The conditions noted are these: read-out: EC50 R263K, single-round HIV-1 vector. Put shortly:
as §1

Data set [11] relates to human osteosarcoma (HOS) cells. Description: Cellular cytotoxicity. Type of data set: cell-based. The conditions noted are these: 50% reduction in the level of ATP in HOS cells, 48 h. The method, boiled down: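 HOS cells grown in DMEM with 5% FBS, 5% newborn calf serum and penicillin/streptomycin, then seeded at 4000 cells/well the day before the assay. Test compound was added over 250 μM to 0.05 μM and cells were held at 37 °C for 48 h. ATP luminescence reagent was read after 20 min at room temperature. CC50 came from a nonlinear regression fit.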

In data set [12] the target is Sso7d IN (HIV-1 integrase) (UniProt P12497+P39476). Description: In vitro IN strand transfer assay. Type of data set: biochemical.
The test system of data set [13] is HIV-1 vector with IN mutant E138K/G140C/Q148R. Description: Single-round infection assay, IN mutant E138K/G140C/Q148R. The format is cell-based. The conditions noted are these: Human immunodeficiency virus 1, read-out: EC50 E138K/G140C/Q148R. The method, boiled down:
(§2)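 Vector carrying the mutant IN was made by calcium phosphate co-transfection of 293 cells with pNLNgoMIVR–ΔLUC (16 μg) and pHCMV-g (4 μg); supernatant was collected 48 h after washing. HOS cells were exposed 3 h at 37 °C to test compound (11 dilutions, 5 μM–0.0001 μM), then infected for 48 h. Luciferase luminescence gave EC50 by nonlinear regression; n = 4 independent experiments, each in triplicate.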

The test system of data set [14] is HIV-1 vector with IN mutant G140S/Q148R. Description: Single-round infection assay, IN mutant G140S/Q148R. The format is cell-based. The conditions noted are these: Human immunodeficiency virus 1, read-out: EC50 G140S/Q148R. The method, boiled down:
as §2

Data set [15] deals with HIV-1 vector with IN mutant T97A/G140S/Q148H. Description: Single-round infection assay, IN mutant T97A/G140S/Q148H. The format is cell-based. The conditions noted are these: Human immunodeficiency virus 1, read-out: EC50 T97A/G140S/Q148H. Put shortly: as §2
Data set [16] deals with HIV-1 vector with IN mutant G140A/Q148K. Description: Single-round infection assay, IN mutant G140A/Q148K. Type of data set: cell-based. The conditions noted are these: Human immunodeficiency virus 1, read-out: EC50 G140A/Q148K. Put shortly:
as §2

Data set [17] relates to HIV-1 vector with IN mutant L74M/G140C/Q148R. Description: Single-round infection assay, IN mutant L74M/G140C/Q148R. Type of data set: cell-based. The conditions noted are these: Human immunodeficiency virus 1, read-out: EC50 L74M/G140C/Q148R. The method, boiled down:
as §2

Data set [18] concerns HIV-1 vector with IN mutant E138A/G140S/Q148H. Description: Single-round infection assay, IN mutant E138A/G140S/Q148H. Type of data set: cell-based. The conditions noted are these: Human immunodeficiency virus 1, read-out: EC50 E138A/G140S/Q148H. The method, boiled down: as §2
In data set [19] the test system is HIV-1 vector with IN mutant E138K/Q148K. Description: Single-round infection assay, IN mutant E138K/Q148K. The conditions noted are these: Human immunodeficiency virus 1, read-out: EC50 E138K/Q148K. The format is cell-based. The method, boiled down: as §2
Data set [20] deals with HIV-1 vector with IN mutant E138K/G140S/Q148H. Description: Single-round infection assay, IN mutant E138K/G140S/Q148H. Type of data set: cell-based. The conditions noted are these: Human immunodeficiency virus 1, read-out: EC50 E138K/G140S/Q148H. The method, boiled down:
as §2

Data set [21] deals with HIV-1 vector with IN mutant E138K/G140A/Q148K. Description: Single-round infection assay, IN mutant E138K/G140A/Q148K. The conditions noted are these: Human immunodeficiency virus 1, read-out: EC50 E138K/G140A/Q148K. The format is cell-based. Put shortly:
as §2

SMILES strings stand for the structures. Like-named read-outs stand apart in the source and are kept apart here.

As for `CC(C)=CCC/C(C)=C/Cn1ccn2cc(C(=O)NCc3ccc(F)cc3F)c(=O)c(O)c2c1=O` [6m], the EC50 was determined as 365 ± 43.3 nM in [1], 81.6 ± 7.6 nM in data set [2] and 38.9 ± 6.7 nM in [3].
With `COCC(C)n1ccn2cc(C(=O)NCc3ccc(F)cc3F)c(=O)c(O)c2c1=O` (centres unmarked) [6k], the EC50 in data set [1] amounted to 34.1 ± 5.4 nM; in data set [2], 5 ± 0.7 nM.
In the case of `CC(C)CCCC(C)CCN1CCn2cc(C(=O)NCc3ccc(F)cc3F)c(=O)c(O)c2C1=O` (centres unmarked) [7m], the EC50 was determined as 109 ± 20.5 nM in data set [1], 41.8 ± 4.2 nM in data set [4], 25.6 ± 4.2 nM in data set [2] and 21.4 ± 2.5 nM in data set [3].
Regarding `O=C(NCc1c(F)cc(F)cc1F)c1cn2c(c(O)c1=O)C(=O)N1[C@H]3CC[C@H](C3)O[C@@H]1C2` [BIC, bictegravir], the “resistance / loss of potency against G118R mutant” value (from here on “resistance / loss of potency”) in [5] came to 4 ×. Further, the EC50 in [6] was 2.4 ± 0.4 nM.
For the compound `C[C@@H]1CCO[C@H]2Cn3cc(C(=O)NCc4ccc(F)cc4F)c(=O)c(O)c3C(=O)N12` [DTG, dolutegravir], the “reduction in susceptibility relative to WT, R263K” value in [7] is 2 fold. In [5], the “resistance / loss of potency” value came to 9 ×. Moreover, the “reduction in susceptibility relative to WT, G118R” value in [8] is recorded as more than 5 fold. Further, the EC50 in [6] is 2.6 ± 0.3 nM. For the same compound, in data set [9], the “reduction in susceptibility relative to WT, G140S/Q148H” value was 2 fold.
As for `O=C(NCc1ccc(F)cc1F)c1cn2c(c(O)c1=O)C(=O)NCC2` [7a], the EC50 is more than 5000 nM in data set [1] and 148 ± 36.5 nM in [10].
Regarding `O=C(NCc1ccc(F)cc1F)c1cn2cc[nH]c(=O)c2c(O)c1=O` [6a], the EC50 in [1] was more than 5000 nM; in [2] it was 457 ± 21 nM. Further, in data set [11], the midpoint of cytotoxicity, the CC50, lay at 150000 ± 19900 nM.
Consider `C[C@H]1CO[C@@H]2Cn3cc(C(=O)NCc4ccc(F)cc4F)c(=O)c(O)c3C(=O)N12` [CAB, cabotegravir], for which the midpoint of inhibition in data set [12], the IC50, lay at 381 nM. Besides, the EC50 in data set [13] turned out to be 134.2 ± 0.3 nM; in data set [14], 415 ± 14.5 nM; in [15] it was 43.7 ± 4.2 nM; in data set [16], 393 ± 51.1 nM; in data set [17], 220 ± 41.2 nM; in data set [18] it was 70.2 ± 9 nM. Besides, the EC50 in data set [6] is 1.8 ± 0.5 nM; in data set [19], 772 ± 72.2 nM; in [20], 93 ± 6.1 nM; in [21] it was 610 ± 8.6 nM. Further, the “resistance / loss of potency” value in data set [5] came out at 17 ×.
Regarding `COC(CN1CCn2cc(C(=O)NCc3ccc(F)cc3F)c(=O)c(O)c2C1=O)OC` [7l], the EC50 in data set [5] (read-out: EC50 G118R, single-round HIV-1 vector, IN G118R) came to 36.4 ± 1.3 nM; in [1], 394 ± 39 nM; in data set [2], 6.3 ± 0.7 nM.
For `COC(Cn1ccn2cc(C(=O)NCc3ccc(F)cc3F)c(=O)c(O)c2c1=O)OC` [6l], the EC50 in [1] was 1150 ± 114 nM; in [2], 27.7 ± 2.7 nM.

The record behind these values is publication PMC10928719 (ACS Infectious Diseases, 2024).
